# Assay results from ChEMBL document CHEMBL4177755, “Combating Drug-Resistant Fungi with Novel Imperfectly Amphipathic Palindromic Peptides” (J Med Chem, 2018).
# How the values were obtained:
# Staphylococcus aureus [1] = test: Bactericidal activity against Staphylococcus aureus ATCC 25923; format: functional; conditions: read-out: MBC99.9
# Outline: (§1)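 Wells from the 24 h, 37 °C MHB microdilution plates (bacteria at a final (0.5−1) × 10^5 CFU/mL; peptide diluted in 0.2% BSA) were plated on agar and incubated overnight. MBC is the lowest concentration killing >99.9% of cells. Each test was reproduced at least 3 times.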
# Candida albicans [2] = test: Antifungal activity against fluconazole-resistant Candida albicans 56452 after 48 hrs by broth microdilution method; format: functional; conditions: Candida albicans, 56452, 48 h
# Outline: (§2)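 Modified CLSI M27-A2 broth microdilution. Yeast at (0.5−1) × 10^3 CFU/mL in MOPS-buffered RPMI 1640 was mixed 1:1 with peptide serially diluted in 0.2% BSA and incubated 48 h at 28 °C. Absorbance was read at 492 nm; MIC is the lowest concentration inhibiting 95% of growth. Triplicate, three biological replicates.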
# Candida albicans [3] = test: Antifungal activity against Candida albicans SP3931 after 48 hrs by broth microdilution method; format: functional; conditions: SP3931, 48 h; outline: as §2
# Candida albicans [4] = test: Fungicidal activity against Candida albicans SP3903 after 96 hrs; format: functional; conditions: SP3903, 96 h, read-out: MFC99.9
# Outline: (§3)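 After the 48 h, 28 °C broth microdilution in MOPS-buffered RPMI 1640 (inoculum (0.5−1) × 10^3 CFU/mL), 50 μL from each well was plated on YM agar for a further 48 h at 28 °C. MFC is the lowest concentration killing at least 99.9% of cells. Triplicate, three biological replicates.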
# Erythrocyte = test: Hemolytic activity in human RBC after 1 hr; format: ADME, cell-based
# Outline: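 Fresh human erythrocytes, diluted 10-fold in PBS pH 7.4, were mixed with equal volumes of peptide and held 1 h at 37 °C. After centrifugation at 1000g, supernatant hemoglobin was read at 576 nm. PBS set 0% and 0.1% Triton X-100 set 100% lysis. MHC is the concentration causing 10% hemolysis. At least three experiments were run, each in technical triplicate.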
# Candida albicans [5] = test: Antifungal activity against Candida albicans cgmcc 2.2086 in presence of ZnCl2 by broth dilution method; format: functional
# Candida albicans [6] = test: Fungicidal activity against Candida albicans SP3931 after 96 hrs; format: functional; conditions: SP3931, 96 h, read-out: MFC99.9; outline: as §3
# Staphylococcus aureus [7] = test: Antibacterial activity against Staphylococcus aureus ATCC 25923 after 24 hrs; format: functional; conditions: ATCC 25923, 24 h
# Outline: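 Modified NCCLS broth microdilution. Mid-log bacteria at (0.5−1) × 10^5 CFU/mL in MHB were mixed 1:1 with peptide serially diluted in 0.2% BSA and incubated 24 h at 37 °C. Absorbance was read at 492 nm; MIC is the lowest concentration inhibiting 95% of growth. At least 3 repeats.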
# [8] = Antibacterial activity against Salmonella pullorum ATCC 7913 after 24 hrs; format: functional, Salmonella enterica subsp. enterica serovar Pullorum; conditions: Salmonella enterica, ATCC 7913, 24 h
# Outline: (§4)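 Broth microdilution. Mid-log bacteria in MHB at a final (0.5−1) × 10^5 CFU/mL were mixed with equal volumes of peptide serially diluted in 0.2% BSA. Plates were incubated 24 h at 37 °C and read at A492. MIC is the lowest concentration inhibiting 95% of growth. Each test was repeated at least 3 times.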
# Candida albicans [9] = test: Fungicidal activity against Candida albicans cgmcc 2.2086 after 96 hrs; format: functional; conditions: cgmcc 2.2086, 96 h, read-out: MFC99.9; outline: as §3
# Candida albicans [10] = test: Fungicidal activity against Candida albicans SP3876 after 96 hrs; format: functional; conditions: SP3876, 96 h, read-out: MFC99.9; outline: as §3
# Candida tropicalis = test: Fungicidal activity against Candida tropicalis cgmcc 2.1975 after 96 hrs; format: functional; conditions: cgmcc 2.1975, 96 h, read-out: MFC99.9
# Outline: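 Wells from the 48 h, 28 °C RPMI 1640/MOPS microdilution plates were plated on YM agar and incubated a further 48 h at 28 °C. MFC is the lowest concentration killing at least 99.9% of cells. Run in triplicate with three biological replicates.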
# Candida albicans [11] = test: Fungicidal activity against fluconazole-resistant Candida albicans 56214 after 96 hrs; format: functional; conditions: Candida albicans, 56214, 96 h; read-out: MFC99.9; outline: as §3
# Staphylococcus aureus [12] = test: Bactericidal activity against methicillin-resistant Staphylococcus aureus ATCC 4330; format: functional; conditions: read-out: MBC99.9
# Outline: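 Bacteria at (0.5−1) × 10^5 CFU/mL in MHB were exposed to serially diluted peptide (0.2% BSA) for 24 h at 37 °C, then 50 μL aliquots were plated on agar overnight. MBC is the lowest concentration killing >99.9% of cells. At least 3 repeats.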
# [13] = tested on: Staphylococcus epidermidis; test: Bactericidal activity against Staphylococcus epidermidis ATCC 12228; format: functional; conditions: read-out: MBC99.9; outline: as §1
# Candida albicans [14] = test: Antifungal activity against fluconazole-resistant Candida albicans 17546 after 48 hrs by broth microdilution method; format: functional; conditions: Candida albicans, 17546, 48 h; outline: as §2
# Candida albicans [15] = test: Fungicidal activity against Candida albicans isolated from alveolar fluid after 96 hrs; format: functional; conditions: read-out: MFC99.9; outline: as §3
# Candida albicans [16] = test: Antifungal activity against Candida albicans isolated from alveolar fluid after 48 hrs by broth microdilution method; format: functional; outline: as §2
# Escherichia coli [17] = test: Antibacterial activity against Escherichia coli ATCC 25922 after 24 hrs; format: functional; conditions: ATCC 25922, 24 h; outline: as §4
# Candida albicans [18] = test: Antifungal activity against Candida albicans cgmcc 2.2086 in presence of KCl by broth dilution method; format: functional
# Candida albicans [19] = test: Fungicidal activity against fluconazole-resistant Candida albicans 56452 after 96 hrs; format: functional; conditions: Candida albicans, 56452, 96 h; read-out: MFC99.9; outline: as §3
# Escherichia coli [20] = test: Bactericidal activity against Escherichia coli 1005; format: functional; conditions: read-out: MBC99.9; outline: as §1
# Escherichia coli [21] = test: Antibacterial activity against Escherichia coli 1005 after 24 hrs; format: functional; conditions: Escherichia coli, 1005, 24 h; outline: as §4
# Candida albicans [22] = test: Antifungal activity against Candida albicans cgmcc 2.2086 in presence of NaCl by broth dilution method; format: functional
# Escherichia coli [23] = test: Bactericidal activity against Escherichia coli ATCC 25922; format: functional; conditions: read-out: MBC99.9; outline: as §1
# [24] = Cytotoxicity against mouse RAW264.7 cells assessed as cell viability at 2 to 64 uM after 24 hrs by MTT assay relative to control; format: cell-based; conditions: read-out: Activity
# Outline: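 MTT viability assay. RAW264.7 or HEK293T cells at (1.0−2.0) × 10^5 per well were exposed to a peptide concentration series for 24 h at 37 °C in 5% CO2. MTT was then added at 0.5 mg/mL final for 4 h; formazan was dissolved in DMSO and read at 570 nm. Results average three independent trials.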
# Escherichia coli [25] = test: Antibacterial activity against Escherichia coli ATCC 25922 after 18 hrs in presence of NH4Cl by broth dilution method; format: functional; conditions: ATCC 25922, 18 h
# Escherichia coli [26] = test: Antibacterial activity against Escherichia coli ATCC 25922 after 18 hrs in presence of CaCl2 by broth dilution method; format: functional; conditions: ATCC 25922, 18 h
# Escherichia coli [27] = test: Antibacterial activity against Escherichia coli ATCC 25922 after 18 hrs in presence of NaCl by broth dilution method; format: functional; conditions: ATCC 25922, 18 h
# Escherichia coli [28] = test: Antibacterial activity against Escherichia coli ATCC 25922 after 18 hrs in presence of KCl by broth dilution method; format: functional; conditions: ATCC 25922, 18 h
molecule,measurement,setting,value
CC[C@H](C)[C@H](NC(=O)CN)C(=O)NCC(=O)N[C@@H](C)C(=O)N[C@H](C(=O)N[C@@H](CC(C)C)C(=O)N[C@@H](CCCCN)C(=O)N[C@H](C(=O)N[C@@H](CC(C)C)C(=O)N[C@H](C(=O)N[C@H](C(=O)NCC(=O)N[C@@H](CC(C)C)C(=O)N1CCC[C@H]1C(=O)N[C@@H](C)C(=O)N[C@@H](CC(C)C)C(=O)N[C@H](C(=O)N[C@@H](CO)C(=O)N[C@@H](Cc1c[nH]c2ccccc12)C(=O)N[C@H](C(=O)N[C@@H](CCCCN)C(=O)N[C@@H](CCCNC(=N)N)C(=O)N[C@@H](CCCCN)C(=O)N[C@@H](CCCNC(=N)N)C(=O)N[C@@H](CCC(N)=O)C(=O)N[C@@H](CCC(N)=O)C(N)=O)[C@@H](C)CC)[C@@H](C)CC)[C@@H](C)O)[C@@H](C)O)C(C)C)C(C)C [MELITTIN],MBC,Staphylococcus aureus [1],4 µM
same,MIC95,Candida albicans [2],8 µM
same,MIC95,Candida albicans [3],8 µM
same,MFC,Candida albicans [4],4 µM
same,HC10,Erythrocyte,0.25 µM
same,MIC,Candida albicans [5],4 µM
same,MFC,Candida albicans [6],8 µM
same,MIC95,Staphylococcus aureus [7],4 µM
same,MIC95,[8],2 µM
same,MFC,Candida albicans [9],8 µM
same,MFC,Candida albicans [10],4 µM
same,MFC,Candida tropicalis,8 µM
same,MFC,Candida albicans [11],4 µM
same,MBC,Staphylococcus aureus [12],1 µM
same,MBC,[13],1 µM
same,MIC95,Candida albicans [14],8 µM
same,MFC,Candida albicans [15],4 µM
same,MIC95,Candida albicans [16],4 µM
same,MIC95,Escherichia coli [17],2 µM
same,MIC,Candida albicans [18],4 µM
same,MFC,Candida albicans [19],8 µM
same,MBC,Escherichia coli [20],2 µM
same,MIC95,Escherichia coli [21],2 µM
same,MIC,Candida albicans [22],8 µM
same,MBC,Escherichia coli [23],2 µM
H-RLLRRLRRLLR-NH2,MBC,Staphylococcus aureus [1],16 µM
same,MIC95,Candida albicans [2],8 µM
same,MIC95,Candida albicans [3],8 µM
same,MFC,Candida albicans [4],4 µM
same,HC10,Erythrocyte,> 128 µM
same,MIC,Candida albicans [5],8 µM
same,MFC,Candida albicans [6],8 µM
same,MIC95,Staphylococcus aureus [7],8 µM
same,"viability at 24 h, up to 64 µM",[24],70 to 80%
same,MIC95,[8],8 µM
same,MIC,Escherichia coli [25],4 µM
same,MFC,Candida albicans [9],16 µM
same,MFC,Candida albicans [10],8 µM
same,MFC,Candida tropicalis,4 µM
same,MFC,Candida albicans [11],16 µM
same,MBC,Staphylococcus aureus [12],16 µM
same,MBC,[13],4 µM
same,MIC95,Candida albicans [14],8 µM
same,MIC,Escherichia coli [26],8 µM
same,MFC,Candida albicans [15],16 µM
same,MIC95,Candida albicans [16],8 µM
same,MIC95,Escherichia coli [17],4 µM
same,MIC,Candida albicans [18],16 µM
same,MFC,Candida albicans [19],8 µM
same,MBC,Escherichia coli [20],4 µM
same,MIC95,Escherichia coli [21],4 µM
same,MIC,Candida albicans [22],16 µM
same,MBC,Escherichia coli [23],16 µM
same,MIC,Escherichia coli [27],4 µM
same,MIC,Escherichia coli [28],4 µM
H-RFFRRFRRFFR-NH2,MBC,Staphylococcus aureus [1],8 µM
same,MIC95,Candida albicans [2],8 µM
same,MIC95,Candida albicans [3],8 µM
same,MFC,Candida albicans [4],4 µM
same,HC10,Erythrocyte,> 128 µM
same,MIC,Candida albicans [5],8 µM
same,MFC,Candida albicans [6],16 µM
same,MIC95,Staphylococcus aureus [7],4 µM
same,"viability at 24 h, up to 64 µM",[24],70 to 80%
same,MIC95,[8],4 µM
same,MIC,Escherichia coli [25],4 µM
same,MFC,Candida albicans [9],16 µM
same,MFC,Candida albicans [10],8 µM
same,MFC,Candida tropicalis,4 µM
same,MFC,Candida albicans [11],16 µM
same,MBC,Staphylococcus aureus [12],8 µM
same,MBC,[13],4 µM
same,MIC95,Candida albicans [14],4 µM
same,MIC,Escherichia coli [26],8 µM
same,MFC,Candida albicans [15],16 µM
same,MIC95,Candida albicans [16],8 µM
same,MIC95,Escherichia coli [17],8 µM
same,MIC,Candida albicans [18],16 µM
same,MFC,Candida albicans [19],8 µM
same,MBC,Escherichia coli [20],8 µM
same,MIC95,Escherichia coli [21],8 µM
same,MIC,Candida albicans [22],32 µM
same,MBC,Escherichia coli [23],8 µM
same,MIC,Escherichia coli [27],8 µM
same,MIC,Escherichia coli [28],8 µM
H-FFRRFRRFF-NH2,MBC,Staphylococcus aureus [1],8 µM
same,MIC95,Candida albicans [2],16 µM
same,MIC95,Candida albicans [3],16 µM
same,MFC,Candida albicans [4],16 µM
same,HC10,Erythrocyte,> 128 µM
same,MIC,Candida albicans [5],32 µM
same,MFC,Candida albicans [6],32 µM
same,MIC95,Staphylococcus aureus [7],4 µM
same,"viability at 24 h, up to 64 µM",[24],70 to 80%
same,MIC95,[8],32 µM
same,MIC,Escherichia coli [25],8 µM
same,MFC,Candida albicans [9],32 µM
same,MFC,Candida albicans [10],32 µM
same,MFC,Candida tropicalis,8 µM
same,MFC,Candida albicans [11],32 µM
same,MBC,Staphylococcus aureus [12],4 µM
same,MBC,[13],8 µM
same,MIC95,Candida albicans [14],4 µM
same,MIC,Escherichia coli [26],32 µM
same,MFC,Candida albicans [15],32 µM
same,MIC95,Candida albicans [16],16 µM
same,MIC95,Escherichia coli [17],8 µM
same,MIC,Candida albicans [18],16 µM
same,MFC,Candida albicans [19],16 µM
same,MBC,Escherichia coli [20],16 µM
same,MIC95,Escherichia coli [21],8 µM
same,MIC,Candida albicans [22],16 µM
same,MBC,Escherichia coli [23],8 µM
same,MIC,Escherichia coli [27],8 µM
same,MIC,Escherichia coli [28],8 µM
